According to paper PMC6294321 (Molecular cell, 2018):
Values belong to the molecule of their own block, whether it stands above or below them. Where no end group is shown, it is not given here.

What was measured:
[1] = biological target: T1, GST-tagged KLHDC2 (kelch repeat domain, WT) (Homo sapiens, UniProt Q9Y2U9); assay: AlphaScreen competition assay, wild type KLHDC2; assay type: binding; conditions: USP1 vs SelK 8 aa peptide
T1 sequence (Q9Y2U9 1-362): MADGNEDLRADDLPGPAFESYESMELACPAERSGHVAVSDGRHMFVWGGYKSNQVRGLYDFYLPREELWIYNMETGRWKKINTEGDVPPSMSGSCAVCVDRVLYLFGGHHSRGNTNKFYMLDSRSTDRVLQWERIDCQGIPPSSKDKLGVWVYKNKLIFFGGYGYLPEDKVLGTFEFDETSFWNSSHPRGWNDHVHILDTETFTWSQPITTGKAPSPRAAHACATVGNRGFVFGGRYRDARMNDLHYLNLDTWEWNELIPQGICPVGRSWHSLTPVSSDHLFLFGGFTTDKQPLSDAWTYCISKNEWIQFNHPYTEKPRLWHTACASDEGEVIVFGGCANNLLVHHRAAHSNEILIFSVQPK
Method in brief: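 Human KLHDC2 kelch domain (aa 1–362), GST-tagged, was expressed in baculovirus-infected Hi5 cells. It was purified by glutathione agarose, Q Sepharose and Superdex-200. The assay used 0.12 nM protein on anti-GST acceptor beads and 1.7 nM biotinylated 12 aa SelK peptide on streptavidin donor beads, 5 μg/ml beads. Buffer: HEPES pH 7.5, NaCl, TCEP, Tween-20, BSA. Competitor peptides ran 2 nM–3 mM, in triplicate; IC50 by non-linear fitting.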

[2] = biological target: GST-KLHDC2 (kelch repeat domain, amino acid 1-362) (human) (UniProt Q9Y2U9); assay: AlphaScreen or HTRF
[3] = biological target: GST-KLHDC2 R241K (kelch repeat domain) (human) (UniProt Q9Y2U9); assay: AlphaScreen or HTRF
[4] = biological target: T2, GST-KLHDC2 (kelch repeat domain, amino acid 1-362) (human, UniProt Q9Y2U9 1-362); assay: AlphaScreen or HTRF
T2 sequence (looked up): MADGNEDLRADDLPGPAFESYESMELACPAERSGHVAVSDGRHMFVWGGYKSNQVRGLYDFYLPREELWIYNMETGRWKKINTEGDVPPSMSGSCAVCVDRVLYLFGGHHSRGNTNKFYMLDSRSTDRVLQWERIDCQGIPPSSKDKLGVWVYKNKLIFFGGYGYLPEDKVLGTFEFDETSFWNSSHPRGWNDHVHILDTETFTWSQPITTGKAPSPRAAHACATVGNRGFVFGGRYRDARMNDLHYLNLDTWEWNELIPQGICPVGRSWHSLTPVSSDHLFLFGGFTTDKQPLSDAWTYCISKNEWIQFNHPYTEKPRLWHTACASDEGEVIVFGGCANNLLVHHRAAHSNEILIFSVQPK

[5] = biological target: T2, GST-KLHDC2 (kelch repeat domain, amino …); assay: BLI
[6] = biological target: T3, GST-KLHDC2 R241K (kelch repeat domain) (human, UniProt Q9Y2U9 1-362, R241K); assay: AlphaScreen or HTRF
T3 sequence (looked up): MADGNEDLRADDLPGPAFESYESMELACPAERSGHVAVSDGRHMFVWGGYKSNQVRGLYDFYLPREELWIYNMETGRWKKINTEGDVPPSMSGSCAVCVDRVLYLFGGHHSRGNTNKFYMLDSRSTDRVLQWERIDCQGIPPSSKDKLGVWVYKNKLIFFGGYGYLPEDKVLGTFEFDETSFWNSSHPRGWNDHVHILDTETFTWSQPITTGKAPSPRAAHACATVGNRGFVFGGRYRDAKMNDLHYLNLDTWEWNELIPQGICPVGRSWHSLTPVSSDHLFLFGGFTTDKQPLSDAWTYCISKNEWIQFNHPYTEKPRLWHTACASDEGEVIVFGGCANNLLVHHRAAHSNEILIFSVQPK

fold lower potency/affinity vs SelK [1]: about 7 fold
Molecule: EAIGLLGG-OH [USP1-NTD degron peptide]

Kd [2]: 360000 nM
Molecule: diglycine (2 aa SelK degron peptide, label-free)

IC50 [4]: ~3 nM
Molecule: LRGPSPPPMAGG (peptide, UniProt Q9Y6D0 80-91, looked up) [12 aa SelK degron peptide (label-free)]

binding result [4]: binds
Molecule: PPMAGG (peptide, UniProt Q9Y6D0 86-91, looked up) [6 aa SelK degron peptide (label-free)]

Kd [5]: ~4 nM
Molecule: LRGPSPPPMAGG (peptide, UniProt Q9Y6D0 80-91, looked up, also: biotin, position not given here) [biotinylated 12 aa SelK degron peptide]

Further lines, the molecule ahead of its results:

Molecule: 8 aa USP1-NTD C-end degron peptide
IC50 [3]: 62600 nM
IC50 [2]: 69.5 nM

Molecule: SPPPMAGG-NH2 (peptide, UniProt Q9Y6D0 84-91, looked up) [8 aa SelK degron peptide, C-terminally amidated]
fold decrease in affinity against the unmodified 8 aa peptide [4]: ~1000 fold

Molecule: SPPPMAGG (peptide, UniProt Q9Y6D0 84-91, looked up) [8 aa SelK C-end degron peptide (label-free, wild type)]
IC50 [6]: 5900 nM
